From ChEMBL document CHEMBL4689842, “EUbOPEN Chemogenomics Library wave 1” (2021)

What was measured:
HEK-293T = assay: Multiplex assay against HEK293T; assay type: toxicity, cell-based; conditions: human;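 for Population Tubulin-Different-Phenotype (%): share of the cells with healthy nuclei that show this phenotype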
Procedure, shortened: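 Per cents of healthy-nucleus cells form the tubulin, mitochondrial-mass and membrane-permeability phenotype values. Live cells were stained at seeding with Hoechst33342, BioTracker Green Microtubule Cytoskeleton Dye, MitoTracker Red and Annexin V Alexa Fluor 680. After compound addition they were imaged on a CQ1 microscope at 37°C and 5% CO2, and CellPathfinder machine-learning gating split them into Hoechst high-intensity objects or normal cells, normal cells into healthy, pyknosed or fragmented nuclei, and pyknosed cells into mitotic or apoptotic.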

Fibroblast = assay: Incucyte cell viability with human fibroblast; assay type: toxicity, cell-based; conditions: 10 µM, compound concentration 10 uM; note: filed as whole numbers so only -1 and 0 and 1 occur
[1] = 12 h, 1 µM, compound concentration 1 uM, replicate 1
[2] = 12 h, 1 µM, compound concentration 1 uM, replicate 2
[3] = 12 h, 10 µM, compound concentration 10 uM, replicate 1
[4] = 12 h, 10 µM, compound concentration 10 uM, replicate 2
[5] = 24 h, 1 µM, compound concentration 1 uM, replicate 1
[6] = 24 h, 1 µM, compound concentration 1 uM, replicate 2
[7] = 24 h, 10 µM, compound concentration 10 uM, replicate 1
[8] = 24 h, 10 µM, compound concentration 10 uM, replicate 2

SMILES: CCOC(=O)CCNc1cc(N2CCc3ccccc3CC2)nc(-c2ccccn2)n1
- Population Apoptotic (%) (HEK-293T; [1]): 15%
- Population Fragmented Nuclei (%) (HEK-293T; [1]): 15%
- Population Healthy Nuclei (%) (HEK-293T; [1]): 66%
- Population Hoechst High Intensity Objects (%) (HEK-293T; [1]): 9%
- Population Membrane Permeable-Phenotype (%) (HEK-293T; [1]): 4%
- Population Mitochondria Different-Phenotype (%) (HEK-293T; [1]): 3%
- Population Mitotic Cells (%) (HEK-293T; [1]): 84%
- Population Normal (%) (HEK-293T; [1]): 90%
- Population Pyknosed Nuclei (%) (HEK-293T; [1]): 17%
- Population Tubulin-Different-Phenotype (%) (HEK-293T; [1]): 4%
- Total Cell Count (HEK-293T; [1]): 720
- Population Apoptotic (%) (HEK-293T; [2]): 8%
- Population Fragmented Nuclei (%) (HEK-293T; [2]): 8%
- Population Healthy Nuclei (%) (HEK-293T; [2]): 86%
- Population Hoechst High Intensity Objects (%) (HEK-293T; [2]): 1%
- Population Membrane Permeable-Phenotype (%) (HEK-293T; [2]): 1%
- Population Mitochondria Different-Phenotype (%) (HEK-293T; [2]): 8%
- Population Mitotic Cells (%) (HEK-293T; [2]): 91%
- Population Normal (%) (HEK-293T; [2]): 98%
- Population Pyknosed Nuclei (%) (HEK-293T; [2]): 4%
- Population Tubulin-Different-Phenotype (%) (HEK-293T; [2]): 5%
- Total Cell Count (HEK-293T; [2]): 1753
- Population Apoptotic (%) (HEK-293T; [3]): 22%
- Population Fragmented Nuclei (%) (HEK-293T; [3]): 13%
- Population Healthy Nuclei (%) (HEK-293T; [3]): 54%
- Population Hoechst High Intensity Objects (%) (HEK-293T; [3]): 16%
- Population Membrane Permeable-Phenotype (%) (HEK-293T; [3]): 4%
- Population Mitochondria Different-Phenotype (%) (HEK-293T; [3]): 27%
- Population Mitotic Cells (%) (HEK-293T; [3]): 77%
- Population Normal (%) (HEK-293T; [3]): 83%
- Population Pyknosed Nuclei (%) (HEK-293T; [3]): 32%
- Population Tubulin-Different-Phenotype (%) (HEK-293T; [3]): 31%
- Total Cell Count (HEK-293T; [3]): 622
- Population Apoptotic (%) (HEK-293T; [4]): 26%
- Population Fragmented Nuclei (%) (HEK-293T; [4]): 3%
- Population Healthy Nuclei (%) (HEK-293T; [4]): 87%
- Population Hoechst High Intensity Objects (%) (HEK-293T; [4]): 4%
- Population Membrane Permeable-Phenotype (%) (HEK-293T; [4]): 2%
- Population Mitochondria Different-Phenotype (%) (HEK-293T; [4]): 43%
- Population Mitotic Cells (%) (HEK-293T; [4]): 73%
- Population Normal (%) (HEK-293T; [4]): 95%
- Population Pyknosed Nuclei (%) (HEK-293T; [4]): 8%
- Population Tubulin-Different-Phenotype (%) (HEK-293T; [4]): 56%
- Total Cell Count (HEK-293T; [4]): 1158
- Population Apoptotic (%) (HEK-293T; [5]): 20%
- Population Fragmented Nuclei (%) (HEK-293T; [5]): 12%
- Population Healthy Nuclei (%) (HEK-293T; [5]): 79%
- Population Hoechst High Intensity Objects (%) (HEK-293T; [5]): 4%
- Population Mitochondria Different-Phenotype (%) (HEK-293T; [5]): 2%
- Population Mitotic Cells (%) (HEK-293T; [5]): 79%
- Population Normal (%) (HEK-293T; [5]): 95%
- Population Pyknosed Nuclei (%) (HEK-293T; [5]): 8%
- Population Tubulin-Different-Phenotype (%) (HEK-293T; [5]): 7%
- Total Cell Count (HEK-293T; [5]): 821
- Population Apoptotic (%) (HEK-293T; [6]): 1%
- Population Fragmented Nuclei (%) (HEK-293T; [6]): 23%
- Population Healthy Nuclei (%) (HEK-293T; [6]): 73%
- Population Hoechst High Intensity Objects (%) (HEK-293T; [6]): 2%
- Population Membrane Permeable-Phenotype (%) (HEK-293T; [6]): 5%
- Population Mitochondria Different-Phenotype (%) (HEK-293T; [6]): 1%
- Population Mitotic Cells (%) (HEK-293T; [6]): 98%
- Population Normal (%) (HEK-293T; [6]): 97%
- Population Pyknosed Nuclei (%) (HEK-293T; [6]): 2%
- Population Tubulin-Different-Phenotype (%) (HEK-293T; [6]): 6%
- Total Cell Count (HEK-293T; [6]): 2917
- Population Apoptotic (%) (HEK-293T; [7]): 40%
- Population Fragmented Nuclei (%) (HEK-293T; [7]): 14%
- Population Healthy Nuclei (%) (HEK-293T; [7]): 46%
- Population Hoechst High Intensity Objects (%) (HEK-293T; [7]): 18%
- Population Membrane Permeable-Phenotype (%) (HEK-293T; [7]): 4%
- Population Mitochondria Different-Phenotype (%) (HEK-293T; [7]): 54%
- Population Mitotic Cells (%) (HEK-293T; [7]): 59%
- Population Normal (%) (HEK-293T; [7]): 81%
- Population Pyknosed Nuclei (%) (HEK-293T; [7]): 38%
- Population Tubulin-Different-Phenotype (%) (HEK-293T; [7]): 47%
- Total Cell Count (HEK-293T; [7]): 535
- Population Apoptotic (%) (HEK-293T; [8]): 29%
- Population Fragmented Nuclei (%) (HEK-293T; [8]): 4%
- Population Healthy Nuclei (%) (HEK-293T; [8]): 83%
- Population Hoechst High Intensity Objects (%) (HEK-293T; [8]): 8%
- Population Membrane Permeable-Phenotype (%) (HEK-293T; [8]): 2%
- Population Mitochondria Different-Phenotype (%) (HEK-293T; [8]): 50%
- Population Mitotic Cells (%) (HEK-293T; [8]): 70%
- Population Normal (%) (HEK-293T; [8]): 91%
- Population Pyknosed Nuclei (%) (HEK-293T; [8]): 12%
- Population Tubulin-Different-Phenotype (%) (HEK-293T; [8]): 65%
- Total Cell Count (HEK-293T; [8]): 1034
- Growth Rate (Fibroblast; 0 h, replicate number 2, timepoint 0 hours): 0
- Growth Rate (Fibroblast; 6 h, replicate number 1, timepoint 6 hours): 1
- Growth Rate (Fibroblast; 12 h, replicate number 1, timepoint 12 hours): 1
- Growth Rate (Fibroblast; 18 h, replicate number 1, timepoint 18 hours): 1
- Growth Rate (Fibroblast; 24 h, replicate number 1, timepoint 24 hours): 1
